Data from ChEMBL document CHEMBL1122517, “2-Phenylindoles. Relationship between structure, estrogen receptor affinity, and mammary tumor inhibiting activity in the rat” (1984).
One block for each compound: values may come before it.

Legend:
[1] = biological target: Estrogen receptor (Bos taurus) (UniProt Q9XSB5+P49884); assay: Relative binding affinity for the calf uterine estrogen receptor measured as the ratio of molar concentration of 17-beta-estradiol (E2) and inhibitor required to decrease the amount of bound [3H]E2 by 50%; assay type: protein assay
Method in brief: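 Competitive binding in calf uterine cytosol with 5×10^-9 M [3H]estradiol, 18 h at 4 °C, Tris/EDTA buffer (0.01 M, pH 7.5). Unbound ligand was removed with dextran-coated charcoal (90 min, 4 °C) and supernatant radioactivity counted. Six competitor concentrations gave 10–90% bound. From semilog plots, RBA = ratio of molar concentrations of estradiol to compound giving 50% decrease in binding, ×100.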

[2] = biological target: T1, Estrogen receptor (Mus musculus) (UniProt O08537+P19785); assay: Percentage inhibition of uterotrophic activity at 1 ug dose; assay type: functional
Method in brief: (§1)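 Antiuterotrophic test in immature 19-day-old female NMRI mice (n=10), dosed sc on 3 consecutive days with 0.4 µg estrone per animal per day plus compound in olive oil. Uterine dry weight/body weight ×100 was read 24 h after the last dose. Inhibition % = 100 − [(E_S,T − E_V)/(E_S − E_V)]×100.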

[3] = biological target: T1, Estrogen receptor (Mus musculus); assay: Uterotrophic activity in mice as uterus dry weight (mg)/body weight (g) *100 at 0.2 ug dose; assay type: functional, tissue-based
Method in brief: (§2)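 Immature 19-day-old female NMRI mice, groups of 10. Compound dose per animal in olive oil (50 µL) sc on 3 consecutive days. Mice were killed 24 h after the last injection. Uteri were Bouin-fixed 20 h, cleaned, washed with alcoholic LiCl, and dried at 100 °C for 24 h. Effect = uterine dry weight (mg)/body weight (g) ×100; mean ± SD.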

[4] = biological target: T1, Estrogen receptor (Mus musculus); assay: Anti-uterotrophic activity in mice as uterus dry weight (mg)/body weight (g) *100 at 1 ug dose; assay type: functional, tissue-based
Method in brief: (§3)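 Immature female NMRI mice, 19 days old, groups of 10, given sc injections on 3 consecutive days. Each injection held 0.4 μg estrone plus the indole dose per animal, in olive oil (50 μL). Killed 24 h after the last injection. Uteri were fixed in Bouin solution, washed, and dried 24 h at 100 °C. Read-out was uterine dry weight (mg)/body weight (g) × 100, mean ± SD.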

[5] = biological target: T1, Estrogen receptor (Mus musculus); assay: Percentage inhibition of uterotrophic activity at 5 ug dose; assay type: functional; method in brief: as §1
[6] = biological target: T1, Estrogen receptor (Mus musculus); assay: Percentage inhibition of uterotrophic activity at 25 ug dose; assay type: functional; method in brief: as §1
[7] = biological target: T1, Estrogen receptor (Mus musculus); assay: Anti-uterotrophic activity in mice as uterus dry weight (mg)/body weight (g) *100 at 125 ug dose; assay type: functional, tissue-based; method in brief: as §3
[8] = biological target: T1, Estrogen receptor (Mus musculus); assay: Uterotrophic activity in mice as uterus dry weight (mg)/body weight (g) *100 at 1 ug dose; assay type: functional, tissue-based; method in brief: as §2
[9] = biological target: T1, Estrogen receptor (Mus musculus); assay: Uterotrophic activity in mice as uterus dry weight (mg)/body weight (g) *100 at 25 ug dose; assay type: functional, tissue-based; method in brief: as §2
[10] = biological target: T1, Estrogen receptor (Mus musculus); assay: Anti-uterotrophic activity in mice as uterus dry weight (mg)/body weight (g) *100 at 5 ug dose; assay type: functional, tissue-based; method in brief: as §3
[11] = biological target: T1, Estrogen receptor (Mus musculus); assay: Percentage inhibition of uterotrophic activity at 125 ug dose; assay type: functional; method in brief: as §1
[12] = biological target: T1, Estrogen receptor (Mus musculus); assay: Anti-uterotrophic activity in mice as uterus dry weight (mg)/body weight (g) *100 at 25 ug dose; assay type: functional, tissue-based; method in brief: as §3
[13] = biological target: T1, Estrogen receptor (Mus musculus); assay: Uterotrophic activity in mice as uterus dry weight (mg)/body weight (g) *100 at 5 ug dose; assay type: functional, tissue-based; method in brief: as §2
[14] = biological target: T1, Estrogen receptor (Mus musculus); assay: Uterotrophic activity in mice as uterus dry weight (mg)/body weight (g) *100 at 125 ug dose; assay type: functional, tissue-based; method in brief: as §2
Rattus norvegicus [15] = species: Rattus norvegicus; assay: (§4) Change in DMBA-induced mammary carcinoma tumor area in rats at 1.8 mg dose; assay type: functional
Method in brief: (§5)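 Female Sprague-Dawley rats got one 20 mg DMBA dose by gavage at 50 days old and were palpated twice weekly from day 30. Rats were randomized once tumor area exceeded 140 mm². Dose (per kg) was given sc in olive oil, once daily Monday to Thursday and doubled on Friday. Tumor area was taken from caliper measurements of two perpendicular axes, twice weekly. Change per animal is given as median % and range.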

Rattus norvegicus [16] = species: Rattus norvegicus; assay: Percent progressive DMBA-induced mammary carcinoma tumors in rats at 1.8 mg dose; assay type: functional
Method in brief: (§6)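 Female Sprague-Dawley rats, 50 days old, given a single 20 mg DMBA dose in 1 mL olive oil by gavage. Rats were palpated twice weekly from day 30, and those without tumors by day 70 were discarded. Rats were randomized once tumor area exceeded 140 mm². Drug dose was per kg in olive oil (1 mL/kg) sc, single dose Mon–Thu and double dose Fri. Tumor area (caliper, two perpendicular axes) and body weight were measured twice weekly.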

Rattus norvegicus [17] = species: Rattus norvegicus; assay: Change in DMBA-induced mammary carcinoma tumor area in rats at 1.8 mg dose; 47-510; assay type: functional; method in brief: as §5
Rattus norvegicus [18] = species: Rattus norvegicus; assay: Percent unchanged DMBA-induced mammary carcinoma tumors in rats at 1.8 mg dose; assay type: functional; method in brief: as §6
Rattus norvegicus [19] = species: Rattus norvegicus; assay: Partial remission (%) of DMBA-induced mammary carcinoma tumors in rats at 1.8 mg dose; assay type: functional
Method in brief: (§7)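 DMBA-induced tumors in Sprague-Dawley rats, entered when tumor area exceeded 140 mm². Dose per kg was given sc in olive oil, daily Monday to Thursday with a double dose Friday. Tumors were measured by calipers twice weekly. Tumor number was counted at the start of the test. Complete remission meant the tumor was no longer palpable. Partial remission meant reduction to ≤50% of initial size. New tumor appearance was recorded.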

Rattus norvegicus [20] = species: Rattus norvegicus; assay: Number of DMBA-induced mammary carcinoma tumors in rats at 1.8 mg dose; assay type: functional; method in brief: as §7
Rattus norvegicus [21] = species: Rattus norvegicus; assay: as §4; assay type: functional; method in brief: as §5; remark: listed apart in the source
Rattus norvegicus [22] = species: Rattus norvegicus; assay: Formation of new DMBA-induced mammary carcinoma tumors in rats at 1.8 mg dose; assay type: functional; method in brief: as §7
Rattus norvegicus [23] = species: Rattus norvegicus; assay: Change in body weight of DMBA-induced mammary carcinoma tumor bearing rats at 1.8 mg dose; assay type: functional
Method in brief: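 DMBA-induced tumor-bearing Sprague-Dawley rats (20 mg DMBA by gavage at 50 days old), randomized when tumor area exceeded 140 mm². Dose per kg was given sc in olive oil, single dose daily Monday to Thursday, double dose Friday. Body weight was measured twice weekly. Read-out was % change in body weight.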

T1 sequence (O08537 whole entry, looked up): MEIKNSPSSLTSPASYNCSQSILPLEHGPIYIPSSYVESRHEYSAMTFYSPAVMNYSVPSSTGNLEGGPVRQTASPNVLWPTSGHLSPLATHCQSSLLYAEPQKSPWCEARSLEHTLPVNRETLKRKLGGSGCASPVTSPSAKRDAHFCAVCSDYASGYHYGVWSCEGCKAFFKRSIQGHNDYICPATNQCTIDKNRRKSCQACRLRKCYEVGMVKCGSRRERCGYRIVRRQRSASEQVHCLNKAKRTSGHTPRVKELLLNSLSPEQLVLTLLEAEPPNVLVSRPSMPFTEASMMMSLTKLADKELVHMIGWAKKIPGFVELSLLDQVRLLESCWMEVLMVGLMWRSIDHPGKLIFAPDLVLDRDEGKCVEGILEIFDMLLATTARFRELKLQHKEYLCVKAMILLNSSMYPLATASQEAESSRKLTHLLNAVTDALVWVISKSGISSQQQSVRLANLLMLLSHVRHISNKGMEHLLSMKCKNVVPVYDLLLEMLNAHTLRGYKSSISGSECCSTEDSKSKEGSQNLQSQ
T1 sequence (P19785 whole entry, looked up): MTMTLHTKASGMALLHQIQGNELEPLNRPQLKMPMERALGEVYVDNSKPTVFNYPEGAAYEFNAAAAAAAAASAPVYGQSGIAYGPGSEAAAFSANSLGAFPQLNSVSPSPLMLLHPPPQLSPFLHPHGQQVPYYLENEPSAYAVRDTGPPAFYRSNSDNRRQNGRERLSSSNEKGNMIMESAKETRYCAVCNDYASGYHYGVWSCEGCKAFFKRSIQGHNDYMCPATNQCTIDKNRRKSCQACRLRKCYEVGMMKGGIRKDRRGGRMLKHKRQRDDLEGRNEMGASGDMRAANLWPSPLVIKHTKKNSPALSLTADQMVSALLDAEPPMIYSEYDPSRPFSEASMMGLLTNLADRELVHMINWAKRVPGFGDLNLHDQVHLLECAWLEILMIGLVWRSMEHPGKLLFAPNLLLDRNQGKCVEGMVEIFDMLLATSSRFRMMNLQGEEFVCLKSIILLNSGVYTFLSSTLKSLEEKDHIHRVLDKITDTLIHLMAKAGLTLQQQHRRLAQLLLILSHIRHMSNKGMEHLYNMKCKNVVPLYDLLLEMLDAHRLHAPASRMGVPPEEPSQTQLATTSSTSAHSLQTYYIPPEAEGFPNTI

- RBA [1]: 0.01
Structure (SMILES): Oc1ccc(-c2cc3ccc(O)cc3[nH]2)cc1

- RBA [1]: 4.6
Structure (SMILES): CCCCn1c(-c2ccc(O)cc2)c(C)c2cc(O)ccc21

- RBA [1]: 19
Structure (SMILES): CCCn1c(-c2ccc(O)cc2)c(CC)c2ccc(O)cc21

- RBA [1]: 3.5
Structure (SMILES): Cc1c(-c2ccc(O)cc2)n(C(C)C)c2ccc(O)cc12

- RBA [1]: 8.5
Structure (SMILES): CCCn1c(-c2ccc(O)cc2)cc2ccc(O)cc21

- RBA [1]: 7.4
Structure (SMILES): CCCn1c(-c2cccc(O)c2)c(C)c2cc(O)ccc21

- RBA [1]: 18
Structure (SMILES): CCCn1c(-c2ccc(O)cc2)cc2cc(O)ccc21

- inhibition [2]: 31%
- inhibition [5]: 7%
- inhibition [6]: 23%
- inhibition [11]: 33%
Structure (SMILES): CC(=O)Oc1ccc(-c2c(C)c3ccc(OC(C)=O)cc3n2C)cc1
- Uterotrophic effect [3]: 18.2
- Anti-uterotrophic effect [4]: 32.3
- Anti-uterotrophic effect [7]: 31.7
- Uterotrophic effect [8]: 18.6
- Uterotrophic effect [9]: 24.2
- Anti-uterotrophic effect [10]: 38.2
- Anti-uterotrophic effect [12]: 34.3
- Uterotrophic effect [13]: 21.4

- RBA [1]: 21
Structure (SMILES): CCc1c(-c2ccc(O)cc2)n(CC)c2cc(O)ccc12

- RBA [1]: 0.55
Structure (SMILES): Cc1c(-c2cccc(O)c2)n(C)c2cc(O)ccc12

- inhibition [5]: 11%
- inhibition [6]: 15%
- inhibition [11]: 26%
Structure (SMILES): CCn1c(-c2cccc(OC(C)=O)c2)c(C)c2ccc(OC(C)=O)cc21
- Anti-uterotrophic effect [4]: 46.9
- Uterotrophic effect [14]: 39.1
- Anti-uterotrophic effect [7]: 37.4
- Uterotrophic effect [8]: 15.2
- Uterotrophic effect [9]: 30.2
- Anti-uterotrophic effect [10]: 41.7
- Anti-uterotrophic effect [12]: 40.6
- Uterotrophic effect [13]: 17.2

- RBA [1]: 9.5
Structure (SMILES): CCn1c(-c2ccc(O)cc2)c(C)c2cc(O)ccc21

- RBA [1]: 3
Structure (SMILES): CCn1c(-c2cccc(O)c2)c(C)c2ccc(O)cc21

- RBA [1]: 2.3
Structure (SMILES): CCCCCn1c(-c2ccc(O)cc2)c(C)c2cc(O)ccc21

- inhibition [2]: 24%
- inhibition [5]: 37%
- inhibition [6]: 66%
- inhibition [11]: 67%
Structure (SMILES): CCCn1c(-c2ccc(OC(C)=O)cc2)c(C)c2cc(OC(C)=O)ccc21
- Change of tumor area (Rattus norvegicus [15]): 198%
- Progressed tumors (Rattus norvegicus [16]): 55%
- Change of tumor area (Rattus norvegicus [17]): 47%
- Uterotrophic effect [3]: 16.7
- Anti-uterotrophic effect [4]: 45.2
- Static tumors (Rattus norvegicus [18]): 30%
- Partial remission (Rattus norvegicus [19]): 8%
- No. of tumors (Rattus norvegicus [20]): 34
- Change of tumor area (Rattus norvegicus [21]): 198%
- Anti-uterotrophic effect [7]: 29.3
- Uterotrophic effect [8]: 21.7
- Uterotrophic effect [9]: 28.5
- Anti-uterotrophic effect [10]: 40.3
- Anti-uterotrophic effect [12]: 29.8
- New tumors (Rattus norvegicus [22]): 27
- Change of body weight (Rattus norvegicus [23]): 2%
- Uterotrophic effect [13]: 23

- RBA [1]: 13
Structure (SMILES): CCCn1c(-c2ccc(O)cc2)c(C)c2ccc(O)cc21

- RBA [1]: 4.3
Structure (SMILES): CCCCn1c(-c2ccc(O)cc2)cc2ccc(O)cc21

- RBA [1]: 2.2
Structure (SMILES): CCn1c(-c2cccc(O)c2)c(C)c2cc(O)ccc21

- RBA [1]: 0.06
Structure (SMILES): Cc1c(-c2ccc(O)cc2)[nH]c2cc(O)ccc12

- RBA [1]: 4.6
Structure (SMILES): Cc1c(-c2ccc(O)cc2)n(C)c2ccc(O)cc12

- RBA [1]: 0.13
Structure (SMILES): CCc1c(-c2ccc(O)cc2)[nH]c2cc(O)ccc12
